According to ChEMBL document CHEMBL4145471, “New 1,5 and 2,5-disubstituted tetrazoles-dependent activity towards surface barrier of Candida albicans” (Eur J Med Chem, 2018):

What was measured:
Format in all cases: functional
Candida albicans [1] = test: Antifungal activity against Candida albicans ATCC 90028 at 0.25 ug/ml after 18 hrs relative to control
Method in brief: (§1)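 Fluconazole (water stock, diluted in RPMI 1640) tested by CLSI M27-A3 broth microdilution against C. albicans ATCC 90028. Inoculum 1.8×10^3 cells/mL in RPMI 1640 buffered with MOPS, pH 7.0. Incubation at 35°C without agitation, read at 18 and 48 h. Growth by OD405 and visually; inhibition % calculated against solvent growth-control wells after subtracting sterility-control wells.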

Candida albicans [2] = test: Antifungal activity against Candida albicans ATCC 90028 at 8 ug/ml after 18 hrs relative to control
Method in brief: (§2)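 Planktonic broth microdilution per M27-A3 in MOPS-buffered RPMI 1640 (pH 7.0), final inoculum 1.8×10^3 cells/mL, compounds 0.0313–16 µg/mL from 1600 µg/mL stocks in ethanol or DMSO. Incubated at 35°C without agitation; OD405 read at 18 and 48 h. % inhibition was derived from test, sterility (no inoculum) and solvent growth-control wells. Amphotericin B at 0.5 µg/mL served as the 100% control.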

Candida albicans [3] = test: Antifungal activity against Candida albicans ATCC 90028 at 1 ug/ml after 18 hrs relative to control; method in brief: as §2
Candida albicans [4] = test: Antifungal activity against Candida albicans ATCC 90028 at 2 ug/ml after 18 hrs relative to control; method in brief: as §2
Candida albicans [5] = test: Antifungal activity against Candida albicans ATCC 90028 at 16 ug/ml after 18 hrs relative to control; method in brief: as §2
Candida albicans [6] = test: Antifungal activity against Candida albicans ATCC 90028 at 16 ug/ml after 48 hrs relative to control; method in brief: as §2
Candida albicans [7] = test: Antifungal activity against Candida albicans ATCC 90028 at 0.0313 ug/ml after 48 hrs relative to control
Candida albicans [8] = test: Antifungal activity against Candida albicans ATCC 90028 at 4 ug/ml after 18 hrs relative to control; method in brief: as §2
Candida albicans [9] = test: Antifungal activity against Candida albicans ATCC 90028 at 0.0625 ug/ml after 48 hrs relative to control; method in brief: as §2
Candida albicans [10] = test: Antifungal activity against Candida albicans ATCC 90028 at 0.0313 ug/ml after 18 hrs relative to control
Candida albicans [11] = test: Fungicidal activity against Candida albicans ATCC 90028 at 16 ug/ml after 48 hrs by M27-A3 microdilution method
Method in brief: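 After 48 h at 35°C in M27-A3 microdilution plates (compound at 16 µg/mL), 50 µL aliquots from treated and solvent-control wells were diluted 10^4 in PBS and plated on drug-free Sabouraud dextrose agar, then incubated 48 h at 35°C. Reduction R = lg CFU/mL control − lg CFU/mL treated; R ≥ 3 defined as fungicidal.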

Candida albicans [12] = test: Antifungal activity against Candida albicans ATCC 90028 at 8 ug/ml after 48 hrs relative to control; method in brief: as §2
Candida albicans [13] = test: Antifungal activity against Candida albicans ATCC 90028 at 0.5 ug/ml after 48 hrs relative to control; method in brief: as §2
Candida albicans [14] = test: Antifungal activity against Candida albicans ATCC 90028 at 0.0625 ug/ml after 18 hrs relative to control
Candida albicans [15] = test: Antifungal activity against Candida albicans ATCC 90028 at 0.5 ug/ml after 18 hrs relative to control; method in brief: as §2
Candida albicans [16] = test: Antifungal activity against Candida albicans ATCC 90028 at 2 ug/ml after 48 hrs relative to control; method in brief: as §2
Candida albicans [17] = test: Antifungal activity against Candida albicans ATCC 90028 at 0.125 ug/ml after 48 hrs relative to control; method in brief: as §2
Candida albicans [18] = test: Antifungal activity against Candida albicans ATCC 90028 at 1 ug/ml after 48 hrs relative to control; method in brief: as §2
Candida albicans [19] = test: Antifungal activity against Candida albicans ATCC 90028 at 0.25 ug/ml after 48 hrs relative to control; method in brief: as §1
Candida albicans [20] = test: Antifungal activity against Candida albicans ATCC 90028 at 0.125 ug/ml after 18 hrs relative to control; method in brief: as §2
Candida albicans [21] = test: Antifungal activity against Candida albicans ATCC 90028 at 4 ug/ml after 48 hrs relative to control; method in brief: as §2

Row | SMILES | Activity (Candida albicans [1]) [%] | Activity (Candida albicans [2]) [%] | Activity (Candida albicans [3]) [%] | Activity (Candida albicans [4]) [%] | Activity (Candida albicans [5]) [%] | Activity (Candida albicans [6]) [%] | Activity (Candida albicans [7]) [%] | Activity (Candida albicans [8]) [%] | Activity (Candida albicans [9]) [%] | Activity (Candida albicans [10]) [%] | Activity (Candida albicans [11]) [log10CFU/ml] | Activity (Candida albicans [12]) [%] | Activity (Candida albicans [13]) [%] | Activity (Candida albicans [14]) [%] | Activity (Candida albicans [15]) [%] | Activity (Candida albicans [16]) [%] | Activity (Candida albicans [17]) [%] | Activity (Candida albicans [18]) [%] | Activity (Candida albicans [19]) [%] | Activity (Candida albicans [20]) [%] | also measured
1 | ClCCCn1nnc(-c2ccc(Cl)cc2)n1 | 99.99 | 98.47 | 91.33 | 99.22 | 100 | 98.74 | 99 | 99.02 | 98.83 | 96.23 | 0.26 | 98.75 | 98.74 | 99.94 | 96.41 | 99.24 | 98.9 | 99.1 | 99.04 | 99.94 | Activity (Candida albicans [21]): 98.93%
2 | CCOC(=O)CCn1nnnc1-c1ccccc1 | 95.76 | 99.4 | 95.93 | 90.79 | 99.13 | 98.96 | 99.23 | 98.44 | 99.26 | 99.69 | 0.16 | 99.02 | 98.96 | 99.37 | 98.87 | 97.06 | 99.01 | 98.87 | 98.01 | 99.99 | Activity (Candida albicans [21]): 98.91%
3 | ClCCCn1nnc(-c2ccccc2)n1 | 98.55 | 99.54 | 62.02 | 99.25 | 99.36 | 99.22 | 99.38 | 99.53 | 99.76 | 99.51 | -0.23 | 99.63 | 99.16 | 99.99 | 99.1 | 99.57 | 99.19 | 97.6 | 99.16 | 99.65 | Activity (Candida albicans [21]): 99.29%
4 | CCOC(=O)CCn1nnc(-c2ccc(Cl)cc2)n1 | 99.95 | 97.97 | 84.36 | 99.74 | 100 | 98.78 | 99.14 | 99.85 | 98.8 | 99.32 | 0.29 | 98.86 | 99 | 99.88 | 98.32 | 99.12 | 98.85 | 98.78 | 98.87 | 99.92 | Activity (Candida albicans [21]): 99.07%
5 | Clc1ccccc1-c1nnn(CCCN2CCOCC2)n1 | 90.79 | 98.97 | 98.01 | 92.76 | 99.64 | 99.2 | 99.12 | 98.62 | 99 | 100 | -0.08 | 98.97 | 98.83 | 98.7 | 98.11 | 97.16 | 98.94 | 99.02 | 98.01 | 98.25 | Activity (Candida albicans [21]): 98.91%
